In ChEMBL document CHEMBL2424574, “Structure-activity relationships and pharmacophore model of a noncompetitive pyrazoline containing class of GluN2C/GluN2D selective antagonists” (J Med Chem, 2013):

Key:
[1] = target: Glutamate receptor ionotropic, NMDA 2C (Rattus norvegicus) (UniProt Q00961); assay: Negative allosteric modulation of recombinant rat GluN2C receptor expressed in Xenopus laevis oocytes at 100 uM by two-electrode voltage clamp method; format: cell-based; settings: Oocyte
Method in brief: (§1)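 Two-electrode voltage clamp of Xenopus oocytes expressing rat GluN1 with GluN2A, 2B, 2C or 2D. Holding potential −40 mV in recording solution (mM: 90 NaCl, 1 KCl, 0.5 BaCl2, 0.005 EDTA, 10 HEPES, pH 7.4, 23 °C). Compounds diluted from 20 mM DMSO stocks to 0.05–0.1% final DMSO. IC50 from a Hill fit to the averaged composite concentration–response curve, 5–24 oocytes from 2–4 frogs.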

[2] = target: Glutamate receptor ionotropic, NMDA 2A (Rattus norvegicus) (UniProt Q00959); assay: Negative allosteric modulation of recombinant rat GluN2A receptor expressed in Xenopus laevis oocytes at 100 uM by two-electrode voltage clamp method; format: cell-based; settings: Oocyte; method in brief: as §1
[3] = target: Glutamate receptor ionotropic, NMDA 2B (Rattus norvegicus) (UniProt Q00960); assay: Negative allosteric modulation of recombinant rat GluN2B receptor expressed in Xenopus laevis oocytes at 100 uM by two-electrode voltage clamp method; format: cell-based; settings: Oocyte; method in brief: as §1
[4] = target: Glutamate receptor ionotropic, NMDA 2D (Rattus norvegicus) (UniProt Q62645); assay: Negative allosteric modulation of recombinant rat GluN2D receptor expressed in Xenopus laevis oocytes at 100 uM by two-electrode voltage clamp method; format: cell-based; settings: Oocyte; method in brief: as §1
[5] = target: Glutamate receptor ionotropic, NMDA 2D (Rattus norvegicus, UniProt P35439+Q62645); assay: Negative allosteric modulation of recombinant rat GluN2D receptor expressed in Xenopus laevis oocytes by two-electrode voltage clamp method; format: cell-based, Oocyte; method in brief: as §1
[6] = target: Glutamate receptor ionotropic, NMDA 2C (Rattus norvegicus, UniProt P35439+Q00961); assay: Negative allosteric modulation of recombinant rat GluN2C receptor expressed in Xenopus laevis oocytes by two-electrode voltage clamp method; format: cell-based, Oocyte; method in brief: as §1
Liver microsomes [7] = assay: Metabolic stability in human liver microsomes assessed as compound remaining at 1 uM after 60 mins by LC-MS/MS analysis; format: ADME, Microsome; settings: 1 h
Method in brief: (§2)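 Human liver microsomes 0.5 mg/mL in 100 mM potassium phosphate pH 7.4 with 5 mM MgCl2 and 1 μM test compound. Preincubated 3 min at 37 °C, then started with 1 mM NADPH, with a testosterone control in parallel. Sampled at 0, 10, 20, 30 and 60 min and quenched in cold acetonitrile/water with formic acid and internal standard. Percent remaining by LC-MS/MS (MRM) versus time 0. t1/2 = 0.693/k from the ln-remaining slope; CLint = k/protein concentration.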

MDCK [8] = assay: Permeability across basolateral to apical side in dog MDCK cells expressing MDR1 assessed as compound recovery at 5 uM after 120 mins by LC-MS/MS analysis; format: ADME, cell-based, Canis lupus familiaris; settings: 2 h
Method in brief: (§3)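 MDR1-MDCK monolayers grown to confluence on collagen-coated polycarbonate membranes. Assay buffer was HBSS with 10 mM HEPES and 15 mM glucose, pH 7.4, and the receiver side also held 1% BSA. Monolayers were dosed apically (A-to-B) or basolaterally (B-to-A) at 5 μM, 37 °C, 5% CO2. Donor and receiver were sampled at 120 min, in duplicate, by LC-MS/MS (ESI). Papp and percent recovery were calculated from receiver/donor concentrations.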

Liver microsomes [9] = assay: Half life in human liver microsomes at 1 uM; format: ADME, Microsome; method in brief: as §2
MDCK [10] = assay: Apparent permeability across basolateral to apical side in dog MDCK cells expressing MDR1 at 5 uM after 120 mins by LC-MS/MS analysis; format: ADME, cell-based, Canis lupus familiaris; settings: 2 h; method in brief: as §3
Liver microsomes [11] = assay: Metabolic stability in human liver microsomes assessed as compound remaining at 1 uM after 30 mins by LC-MS/MS analysis; format: ADME, Microsome; settings: 0.5 h; method in brief: as §2
MDCK [12] = assay: Apparent permeability across apical to basolateral side in dog MDCK cells expressing MDR1 at 5 uM after 120 mins by LC-MS/MS analysis; format: ADME, cell-based, Canis lupus familiaris; settings: 2 h; method in brief: as §3
Liver microsomes [13] = assay: Intrinsic clearance in human liver microsomes measured per mg of protein at 1 uM by LC-MS/MS analysis; format: ADME, Microsome; method in brief: as §2
Liver microsomes [14] = assay: Metabolic stability in human liver microsomes assessed as compound remaining at 1 uM after 20 mins by LC-MS/MS analysis; format: ADME, Microsome; method in brief: as §2
MDCK [15] = assay: Permeability across apical to basolateral side in dog MDCK cells expressing MDR1 assessed as compound recovery at 5 uM after 120 mins by LC-MS/MS analysis; format: ADME, cell-based, Canis lupus familiaris; settings: 2 h; method in brief: as §3
Liver microsomes [16] = assay: Metabolic stability in human liver microsomes assessed as compound remaining at 1 uM after 10 mins by LC-MS/MS analysis; format: ADME, Microsome; method in brief: as §2
[17] = target: Glutamate receptor ionotropic, NMDA 2D (Homo sapiens, UniProt O15399+Q05586); assay: Inhibition of NMDA GluN2D receptor (unknown origin)
Homo sapiens = organism: Homo sapiens; assay: Selectivity ratio of IC50 for NMDA GluN2B receptor (unknown origin) to IC50 for NMDA GluN2D receptor (unknown origin)
Rattus norvegicus [18] = organism: Rattus norvegicus; assay: Selectivity ratio of IC50 for recombinant rat GluN2B receptor to IC50 for recombinant rat GluN2D receptor
Method in brief: (§4)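 Rat GluN1 co-expressed with GluN2A, GluN2B or GluN2D in Xenopus oocytes. Two-electrode voltage clamp at −40 mV in 90 NaCl, 1 KCl, 0.5 BaCl2, 0.005 EDTA, 10 HEPES (mM), pH 7.4, 23 °C; final DMSO 0.1–0.05%. IC50s came from Hill fits to averaged composite concentration-response curves (5–24 oocytes, 2–4 frogs). Ratio is GluN2A or GluN2B IC50 over GluN2D IC50.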

[19] = target: Glutamate receptor ionotropic, NMDA 2B (Rattus norvegicus, UniProt P35439+Q00960); assay: Negative allosteric modulation of recombinant rat GluN2B receptor expressed in Xenopus laevis oocytes by two-electrode voltage clamp method; format: cell-based, Oocyte; method in brief: as §1
Rattus norvegicus [20] = organism: Rattus norvegicus; assay: Selectivity ratio of IC50 for recombinant rat GluN2A receptor to IC50 for recombinant rat GluN2D receptor; method in brief: as §4
[21] = target: Glutamate receptor ionotropic, NMDA 2A (Rattus norvegicus, UniProt P35439+Q00959); assay: Negative allosteric modulation of recombinant rat GluN2A receptor expressed in Xenopus laevis oocytes by two-electrode voltage clamp method; format: cell-based, Oocyte; method in brief: as §1

Chain of Glutamate receptor ionotropic, NMDA 2B (Rattus norvegicus) (Q00960 27-1482 limits assumed): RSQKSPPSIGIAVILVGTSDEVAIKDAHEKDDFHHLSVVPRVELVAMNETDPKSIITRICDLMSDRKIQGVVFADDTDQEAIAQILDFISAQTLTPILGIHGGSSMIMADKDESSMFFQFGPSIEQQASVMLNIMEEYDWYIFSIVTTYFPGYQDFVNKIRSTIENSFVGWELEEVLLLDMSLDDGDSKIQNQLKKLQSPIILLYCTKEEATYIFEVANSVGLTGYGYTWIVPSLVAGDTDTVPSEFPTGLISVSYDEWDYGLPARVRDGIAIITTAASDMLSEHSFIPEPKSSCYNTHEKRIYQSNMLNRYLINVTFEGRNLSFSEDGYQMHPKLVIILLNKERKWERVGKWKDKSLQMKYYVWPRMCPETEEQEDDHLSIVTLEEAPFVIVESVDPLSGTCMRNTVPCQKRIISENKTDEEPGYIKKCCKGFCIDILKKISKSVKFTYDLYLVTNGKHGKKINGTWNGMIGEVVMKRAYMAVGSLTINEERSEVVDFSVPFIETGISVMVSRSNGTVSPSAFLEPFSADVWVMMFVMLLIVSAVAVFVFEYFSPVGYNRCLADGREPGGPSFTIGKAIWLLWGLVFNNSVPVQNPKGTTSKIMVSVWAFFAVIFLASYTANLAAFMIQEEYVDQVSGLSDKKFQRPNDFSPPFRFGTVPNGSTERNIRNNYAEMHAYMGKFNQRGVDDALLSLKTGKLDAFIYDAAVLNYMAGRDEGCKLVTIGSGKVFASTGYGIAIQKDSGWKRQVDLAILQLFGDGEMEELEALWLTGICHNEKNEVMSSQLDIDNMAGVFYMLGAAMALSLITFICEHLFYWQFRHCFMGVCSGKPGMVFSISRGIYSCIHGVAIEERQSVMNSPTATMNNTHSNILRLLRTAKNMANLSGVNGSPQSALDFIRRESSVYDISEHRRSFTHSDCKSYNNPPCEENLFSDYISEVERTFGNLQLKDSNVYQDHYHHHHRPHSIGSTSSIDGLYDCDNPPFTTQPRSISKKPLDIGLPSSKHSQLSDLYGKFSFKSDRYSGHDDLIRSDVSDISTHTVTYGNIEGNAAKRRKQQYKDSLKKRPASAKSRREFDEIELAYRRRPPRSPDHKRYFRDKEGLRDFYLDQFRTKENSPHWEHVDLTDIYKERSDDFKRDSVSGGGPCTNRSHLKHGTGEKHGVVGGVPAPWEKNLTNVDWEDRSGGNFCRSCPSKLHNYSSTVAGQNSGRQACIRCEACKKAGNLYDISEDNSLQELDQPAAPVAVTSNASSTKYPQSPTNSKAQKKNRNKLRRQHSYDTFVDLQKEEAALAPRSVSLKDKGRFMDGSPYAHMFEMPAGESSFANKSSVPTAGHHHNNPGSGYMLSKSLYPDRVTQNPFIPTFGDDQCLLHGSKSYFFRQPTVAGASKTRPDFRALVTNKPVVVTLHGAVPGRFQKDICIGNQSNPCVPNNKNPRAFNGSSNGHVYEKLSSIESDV
Chain of Glutamate receptor ionotropic, NMDA 2C (Q00961 whole entry, one chain of several): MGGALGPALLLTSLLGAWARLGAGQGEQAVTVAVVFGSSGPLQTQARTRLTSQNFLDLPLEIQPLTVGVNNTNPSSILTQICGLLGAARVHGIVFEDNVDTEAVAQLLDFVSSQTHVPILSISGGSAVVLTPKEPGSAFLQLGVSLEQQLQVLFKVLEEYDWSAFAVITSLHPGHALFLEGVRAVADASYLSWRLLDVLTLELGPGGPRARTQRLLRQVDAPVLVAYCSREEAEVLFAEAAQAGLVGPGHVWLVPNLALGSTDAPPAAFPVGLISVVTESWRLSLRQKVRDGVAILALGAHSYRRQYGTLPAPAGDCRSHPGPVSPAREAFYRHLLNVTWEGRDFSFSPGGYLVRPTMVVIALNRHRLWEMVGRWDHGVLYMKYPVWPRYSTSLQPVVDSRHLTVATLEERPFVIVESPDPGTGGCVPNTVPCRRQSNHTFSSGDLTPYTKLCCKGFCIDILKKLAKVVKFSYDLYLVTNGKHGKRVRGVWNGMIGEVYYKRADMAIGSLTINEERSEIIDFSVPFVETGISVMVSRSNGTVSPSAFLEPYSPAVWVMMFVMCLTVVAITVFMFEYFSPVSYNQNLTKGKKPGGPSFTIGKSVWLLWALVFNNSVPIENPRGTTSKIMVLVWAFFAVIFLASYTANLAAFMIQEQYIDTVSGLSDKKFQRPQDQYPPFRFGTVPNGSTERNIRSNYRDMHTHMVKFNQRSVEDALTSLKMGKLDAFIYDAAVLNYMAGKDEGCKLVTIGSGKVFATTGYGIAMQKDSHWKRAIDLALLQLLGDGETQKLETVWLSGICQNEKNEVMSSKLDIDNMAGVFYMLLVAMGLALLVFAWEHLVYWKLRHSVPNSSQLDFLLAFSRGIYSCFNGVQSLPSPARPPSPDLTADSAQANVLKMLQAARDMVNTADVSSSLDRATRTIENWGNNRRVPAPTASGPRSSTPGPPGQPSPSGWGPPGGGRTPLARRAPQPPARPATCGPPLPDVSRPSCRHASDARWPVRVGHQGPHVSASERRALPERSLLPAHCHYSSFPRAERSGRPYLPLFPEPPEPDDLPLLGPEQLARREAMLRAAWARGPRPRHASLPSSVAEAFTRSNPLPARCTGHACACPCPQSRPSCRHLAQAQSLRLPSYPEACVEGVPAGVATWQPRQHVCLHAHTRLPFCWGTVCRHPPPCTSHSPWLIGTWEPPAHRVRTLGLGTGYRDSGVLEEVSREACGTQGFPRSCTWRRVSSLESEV
Chain of Glutamate receptor ionotropic, NMDA 2D (Rattus norvegicus, UniProt P35439+Q62645) (Q62645 whole entry, one chain of several): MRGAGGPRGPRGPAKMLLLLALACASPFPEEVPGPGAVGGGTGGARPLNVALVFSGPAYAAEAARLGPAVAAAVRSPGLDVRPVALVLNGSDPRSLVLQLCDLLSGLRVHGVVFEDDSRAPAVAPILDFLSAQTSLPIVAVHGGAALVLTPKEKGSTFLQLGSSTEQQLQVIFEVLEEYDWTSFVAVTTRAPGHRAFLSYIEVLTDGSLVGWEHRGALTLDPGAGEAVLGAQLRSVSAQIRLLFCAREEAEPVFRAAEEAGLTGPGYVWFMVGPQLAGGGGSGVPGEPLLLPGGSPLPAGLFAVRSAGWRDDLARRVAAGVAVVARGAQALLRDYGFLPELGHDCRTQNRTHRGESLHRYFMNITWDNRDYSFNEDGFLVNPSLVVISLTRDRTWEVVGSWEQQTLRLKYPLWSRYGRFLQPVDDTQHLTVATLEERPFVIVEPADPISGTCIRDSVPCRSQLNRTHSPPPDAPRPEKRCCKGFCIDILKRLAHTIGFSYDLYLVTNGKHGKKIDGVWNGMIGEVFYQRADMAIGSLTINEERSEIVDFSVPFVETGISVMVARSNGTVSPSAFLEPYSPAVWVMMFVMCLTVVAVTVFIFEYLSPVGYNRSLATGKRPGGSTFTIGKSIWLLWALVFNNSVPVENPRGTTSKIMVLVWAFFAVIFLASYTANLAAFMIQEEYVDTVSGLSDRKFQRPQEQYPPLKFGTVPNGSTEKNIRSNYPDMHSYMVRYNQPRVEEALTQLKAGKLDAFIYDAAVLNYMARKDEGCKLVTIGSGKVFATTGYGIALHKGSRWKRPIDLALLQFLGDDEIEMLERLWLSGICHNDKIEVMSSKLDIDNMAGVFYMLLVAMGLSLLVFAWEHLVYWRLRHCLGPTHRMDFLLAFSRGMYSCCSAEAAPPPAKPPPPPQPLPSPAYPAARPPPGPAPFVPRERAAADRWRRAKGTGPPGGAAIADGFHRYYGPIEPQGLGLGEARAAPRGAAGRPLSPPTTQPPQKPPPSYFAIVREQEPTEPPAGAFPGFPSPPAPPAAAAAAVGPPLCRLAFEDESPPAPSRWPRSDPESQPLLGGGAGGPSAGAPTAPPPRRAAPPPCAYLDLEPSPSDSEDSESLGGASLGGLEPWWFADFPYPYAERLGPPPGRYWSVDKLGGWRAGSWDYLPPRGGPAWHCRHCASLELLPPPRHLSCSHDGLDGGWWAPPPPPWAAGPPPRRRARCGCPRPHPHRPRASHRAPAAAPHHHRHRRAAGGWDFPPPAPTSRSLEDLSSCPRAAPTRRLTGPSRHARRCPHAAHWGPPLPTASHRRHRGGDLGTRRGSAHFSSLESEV
Chain of Glutamate receptor ionotropic, NMDA 2D (Rattus norvegicus) (Q62645 whole entry): as the sequence (Q62645 whole entry, one chain of several) above

inhibition [2] | inhibition [3] | IC50 [5] | IC50 [6] | further results | SMILES
< 30% | < 30% |  |  | inhibition [1]: < 30%; inhibition [4]: < 30% | COC(=O)CCC(=O)N1N=C(c2c(-c3ccccc3)c3cc(Cl)ccc3[nH]c2=O)CC1c1ccc(Br)cc1 (configuration not stated)
< 30% | < 30% | 19 µM | 39 µM |  | CN(C)c1ccc(C2CC(c3c(-c4ccccc4)c4cc(Cl)ccc4[nH]c3=O)=NN2C(=O)CCC(=O)O)cc1 (configuration not stated)
< 30% | < 30% | 4.5 µM | 5.5 µM |  | O=C(O)CCC(=O)N1N=C(c2c(-c3ccccc3)c3cc(Cl)ccc3[nH]c2=O)CC1c1ccc(Cl)cc1 (configuration not stated)
< 30% | < 30% |  |  | Stability (Liver microsomes [7]): 39%; Drug recovery (MDCK [8]): 67%; inhibition [1]: < 30%; t1/2 (Liver microsomes [9]): 35 min; Papp (MDCK [10]): 9.52 ×10⁻⁶ cm/s; Stability (Liver microsomes [11]): 49%; inhibition [4]: < 30%; Papp (MDCK [12]): 3.88 ×10⁻⁶ cm/s; CLint (Liver microsomes [13]): 40 µL/min/mg; Stability (Liver microsomes [14]): 49%; Drug recovery (MDCK [15]): 43%; Stability (Liver microsomes [16]): 67% | O=C(CCCF)N1N=C(c2c(-c3ccc(Cl)cc3)c3ccccc3[nH]c2=O)CC1c1ccc(Cl)cc1 (configuration not stated)
< 30% | < 30% |  |  | inhibition [1]: < 30%; inhibition [4]: < 30% | O=C(O)CCC(=O)N1N=C(c2c(-c3ccccc3)c3cc(Cl)ccc3[nH]c2=O)CC1c1ccc(C(=O)O)cc1 (configuration not stated)
 |  |  |  | IC50 [17]: 2.7 µM; Ratio IC50 (Homo sapiens): 41 | Cc1ccc2[nH]c(=O)c(C3=NN(C(=O)CCC(=O)O)C(c4ccc(Br)cc4)C3)c(-c3ccccc3)c2c1 (configuration not stated)
< 30% |  | 23 µM | 23 µM | Ratio IC50 (Rattus norvegicus [18]): 4; IC50 [19]: 90 µM | O=C(O)CCC(=O)N1N=C(c2c(-c3ccccc3)c3cc(Cl)ccc3[nH]c2=O)CC1c1ccc2c(c1)OCO2 (configuration not stated)
< 30% | < 30% | 13 µM | 19 µM |  | N#Cc1cccc(-c2c(C3=NN(C(=O)CCC(=O)O)C(c4ccc(Cl)cc4)C3)c(=O)[nH]c3ccccc23)c1 (configuration not stated)
< 30% | < 30% |  |  |  | O=C(O)CCC(=O)N1N=C(c2c(O)nc3ccc(Cl)cc3c2-c2ccccc2)CC1c1ccccc1 (configuration not stated)
< 30% | < 30% | 1.4 µM | 2.1 µM |  | O=C(O)/C=C/C(=O)N1N=C(c2c(-c3ccccc3)c3cc(Cl)ccc3[nH]c2=O)CC1c1ccc(Br)cc1 (configuration not stated)
 | < 30% | 7 µM | 12 µM | Ratio IC50 (Rattus norvegicus [20]): 22; IC50 [21]: 156 µM | N#Cc1ccc(-c2c(C3=NN(C(=O)CCC(=O)O)C(c4ccc(Cl)cc4)C3)c(=O)[nH]c3ccccc23)cc1 (configuration not stated)
< 30% |  | 3.1 µM | 3.6 µM |  | O=C(O)CCC(=O)N1N=C(c2c(-c3ccccc3)c3cc(Cl)ccc3[nH]c2=O)CC1c1ccc(Br)cc1 (configuration not stated)
< 30% | < 30% |  |  | inhibition [1]: < 30%; inhibition [4]: < 30% | COC(=O)CCCN1N=C(c2c(-c3ccc(Cl)cc3)c3ccccc3[nH]c2=O)CC1c1ccc(Cl)cc1 (configuration not stated)
< 30% | < 30% | 95 µM | 59 µM |  | COC(=O)/C=C/C(=O)N1N=C(c2c(-c3ccc(Br)cc3)c3ccccc3[nH]c2=O)CC1c1ccc(Cl)cc1 (configuration not stated)
 |  | 1.9 µM | 2.1 µM | Ratio IC50 (Rattus norvegicus [20]): 23; IC50 [21]: 45 µM; Ratio IC50 (Rattus norvegicus [18]): 49; IC50 [19]: 52 µM | O=C(O)CCC(=O)N1N=C(c2c(-c3ccc(Cl)cc3)c3ccccc3[nH]c2=O)C[C@@H]1c1ccc(Cl)cc1
< 30% | < 30% |  | 93 µM |  | COC(=O)c1ccc(C2CC(c3c(-c4ccccc4)c4cc(Cl)ccc4[nH]c3=O)=NN2C(=O)CCC(=O)O)cc1 (configuration not stated)
